Published values gathered from unrelated publications.
Protocols differ between the studies behind these lines.
Observed: cell growth or viability

CCCc1n(Cc2ccc3ccccc3n2)cc[n+]1Cc1ccc2ccccc2c1
TGI (HOP-62; SRB): 5380 nM

Nc1c2c(nc3ccccc13)CCCC2O (stereo not shown)
IC50 (CAL-27; 72 h): > 20000 nM

CC(C)C[C@H](NC(=O)[C@H](Cc1ccccc1)NC(=O)c1cnccn1)B(O)O
IC50 (OVK18; ATP luminescence): 8.8 nM

CCCCc1ccc2[nH]c(NC(=O)OC)nc2c1
IC50 (CAL-27; 72 h): 270 nM

CCc1n(Cc2ccc3ccccc3n2)cc[n+]1Cc1ccc2ccccc2c1
TGI (HOP-62; SRB): 7020 nM

CC1(C)CCC(CN2CCN(c3ccc(C(=O)NS(=O)(=O)c4ccc(NCC5CCOCC5)c([N+](=O)[O-])c4)c(Oc4cnc5[nH]ccc5c4)c3)CC2)=C(c2ccc(Cl)cc2)C1
EC50 (MDCK; 24 h): > 50000 nM

COc1cc(OC)c2nccc(N3CCc4c(cc(Cn5ccnc5)cc4-c4cn(C)nc4C(F)(F)F)C3=O)c2c1
GI50 (K562; ATP luminescence; 5 days): 7300 nM

COc1ccc(-c2ccc(-c3ccc(C(=N)N)nc3)s2)cc1
GI50 (UO-31): 1640 nM

S=C([S][Au-][P+](CCCCCC[P+]([Au-][S]C(=S)n1cccn1)(c1ccccc1)c1ccccc1)(c1ccccc1)c1ccccc1)n1cccn1
GI50 (UO-31): 933 nM

c1ccc(-c2n(Cc3ccc4ccccc4c3)cc[n+]2Cc2ccc3ccccc3c2)cc1
TGI (HOP-92; SRB): 2280 nM

CC(C)(C=O)Cc1cc(C(C)(C)C)c(O)c(C(C)(C)C)c1
IC50 (CAL-27; 72 h): > 20000 nM

COc1cccc(Oc2ccccc2NC(=O)CNC(=O)c2cccc3ccccc23)c1
GI50 (UO-31; SRB; 48 h): 1820 nM

COc1cc(-c2ccc(-c3ccc(C(=N)N)nc3)s2)cc(OC)c1OC
GI50 (UO-31): 1880 nM

Cc1n(Cc2ccc3ccccc3n2)cc[n+]1Cc1ccc2ccccc2c1
TGI (HOP-92; SRB): 3810 nM

COc1ccc(-c2ccc(-c3ccc(C(=N)N)nc3)s2)cc1Cl
GI50 (UO-31): 1550 nM

C[C@@H](Oc1cc(-c2cnn(C3CCNCC3)c2)cnc1N)c1c(Cl)ccc(F)c1Cl
GI50 (M091; resazurin; 48 h): 10 nM
